Results published in ChEMBL document CHEMBL1140815, “Synthesis and structure-activity relationship studies of tyrosine-based antagonists at the human P2X7 receptor” (Bioorg Med Chem Lett, 2008).

Assays:
THP-1 [1] = assay: Inhibition of BzATP-stimulated IL1-beta release in human THP1 cells at 1 uM by ELISA; type: functional
[2] = target: T1, P2X purinoceptor 7 (Homo sapiens) (UniProt Q99572); assay: Antagonist activity at human purinergic P2X7 receptor expressed in HEK293 cells assessed as inhibition of BzATP-induced ethidium bromide uptake at 10 uM; type: functional, cell-based
T1 sequence (whole entry): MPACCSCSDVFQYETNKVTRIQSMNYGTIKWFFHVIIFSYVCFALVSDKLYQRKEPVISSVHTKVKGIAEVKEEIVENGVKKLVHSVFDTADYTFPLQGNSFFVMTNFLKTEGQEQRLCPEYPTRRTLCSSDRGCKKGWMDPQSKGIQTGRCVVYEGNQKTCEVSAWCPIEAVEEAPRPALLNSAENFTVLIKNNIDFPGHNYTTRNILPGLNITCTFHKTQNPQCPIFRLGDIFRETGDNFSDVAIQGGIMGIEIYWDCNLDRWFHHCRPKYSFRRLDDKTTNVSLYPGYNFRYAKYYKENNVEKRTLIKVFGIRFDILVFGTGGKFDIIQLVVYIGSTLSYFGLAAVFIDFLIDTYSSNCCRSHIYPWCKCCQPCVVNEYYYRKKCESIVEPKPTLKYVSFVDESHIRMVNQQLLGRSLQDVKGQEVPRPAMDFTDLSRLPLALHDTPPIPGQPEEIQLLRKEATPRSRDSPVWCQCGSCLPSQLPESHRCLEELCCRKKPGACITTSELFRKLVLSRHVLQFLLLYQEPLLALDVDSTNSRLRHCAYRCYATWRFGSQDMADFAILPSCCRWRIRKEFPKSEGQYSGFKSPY

P2X purinoceptor 7 [3] = target: T2, P2X purinoceptor 7 (Homo sapiens, UniProt Q99572); assay: Antagonist activity at human purinergic P2X7 receptor expressed in HEK293 cells assessed as inhibition of BzATP-induced ethidium bromide uptake; type: functional, cell-based
T2 sequence (Q99572 whole entry): T1 sequence (whole entry)
Outline: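 Adherent HEK293 cells stably expressing human P2X7, resuspended at 2.5×10^6 cells/ml in HEPES salt solution (mM: ethidium bromide 0.1, EDTA 1, glucose 5, HEPES 20, KCl 140; pH 7.4). Cells added to compound-containing wells, then BzATP; 37°C for 120 min. Ethidium accumulation read by fluorescence (ex 530/em 590). IC50 from concentration–response curves; mean ± SD, 3–11 repeats.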

THP-1 [4] = assay: Inhibition of BzATP-stimulated IL1-beta release in human THP1 cells by ELISA; type: functional, cell-based
Outline: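 Compound given as a 30 min pretreatment, then 1 mM BzATP for 30 min. Mature IL-1β in the centrifuged supernatant quantified by ELISA.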

P2X purinoceptor 7 [5] = target: T2, P2X purinoceptor 7; assay: Antagonist activity at human purinergic P2X7 receptor expressed in HEK293 cells assessed as inhibition of ATP-induced K(+) efflux; type: functional, cell-based

Compound	inhibition at 1 µM (THP-1 [1]) [%]	inhibition [2] [%]	IC50 (P2X purinoceptor 7 [3]) [nM]	IC50 (THP-1 [4]) [nM]	IC50 (P2X purinoceptor 7 [5]) [nM]
O=C(N[C@@H](Cc1ccc(OS(=O)(=O)c2ccc(NC(=S)NCCCCNC(=S)Nc3ccc(S(=O)(=O)Oc4ccc(C[C@H](NC(=O)OCc5ccccc5)C(=O)N5CCN(C(=O)c6ccccc6)CC5)cc4)cc3)cc2)cc1)C(=O)N1CCN(C(=O)c2ccccc2)CC1)OCc1ccccc1	37	28			
CC(C)(C)OC(=O)N1CCN(C(=O)[C@H](Cc2ccc(OS(=O)(=O)c3ccc(I)cc3)cc2)NC(=O)OCc2ccccc2)CC1	72		3540		
Cc1ccc(S(=O)(=O)Oc2ccc(C[C@H](NC(=O)OCc3ccccc3)C(=O)N3CCN(C(=O)c4ccc(F)cc4)CC3)cc2)cc1	68		319		
Cc1ccc(S(=O)(=O)Oc2ccc(C[C@H](NC(=O)OCc3ccccc3)C(=O)N3CCN(C(=O)c4ccccc4)[C@@H](C)C3)cc2)cc1	69		260		
Cc1ccc(S(=O)(=O)Oc2ccc(C[C@H](NC(=O)OCc3ccccc3)C(=O)N3CCN(C(=O)c4ccc(Br)cc4)CC3)cc2)cc1	78		481	881	
C[C@H]1CN(C(=O)[C@H](Cc2ccc(OS(=O)(=O)c3ccc(I)cc3)cc2)NC(=O)OCc2ccccc2)CCN1C(=O)c1ccc(N(C)C)cc1	61	55			
CC(C)(C)OC(=O)N1CCN(C(=O)[C@H](Cc2ccc(OS(=O)(=O)c3ccc(C#N)cc3)cc2)NC(=O)OCc2ccccc2)CC1	60		780		
Cc1ccc(S(=O)(=O)Oc2ccc(C[C@H](NC(=O)OCc3ccccc3)C(=O)N3CCN(C(=O)c4ccccc4)CC3)cc2)cc1	70		599		
Cc1ccc(S(=O)(=O)Oc2ccc(C[C@H](NC(=O)OCc3ccccc3)C(=O)N3CCN(C(=O)c4ccc(N(C)C)cc4)[C@@H](C)C3)cc2)cc1	68	54			
CC(C)(C)OC(=O)N1CCN(C(=O)[C@H](Cc2ccc(OS(=O)(=O)c3ccc(CBr)cc3)cc2)NC(=O)OCc2ccccc2)CC1	52		2460		
CN([C@@H](Cc1ccc(OS(=O)(=O)c2cccc3cnccc23)cc1)C(=O)N1CCN(c2ccccc2)CC1)S(=O)(=O)c1cccc2cnccc12	83		175	188	
Cc1ccc(S(=O)(=O)Oc2ccc(C[C@H](NC(=O)OCc3ccccc3)C(=O)N3CCN(C(=O)c4ccc(C(F)(F)F)cc4)CC3)cc2)cc1	65		724		
Cc1ccc(S(=O)(=O)Oc2ccc(C[C@H](NC(=O)OCc3ccccc3)C(=O)N3CCN(C(=O)OC(C)(C)C)CC3)cc2)cc1	72		1540		
CC(C)(C)OC(=O)N1CCN(C(=O)[C@H](Cc2ccc(OS(=O)(=O)c3ccc(Br)cc3)cc2)NC(=O)OCc2ccccc2)CC1	68		517		
Cc1ccc(S(=O)(=O)Oc2ccc(C[C@H](NC(=O)OCc3ccccc3)C(=O)N3CCN(C(=O)c4ccccc4)[C@H](C)C3)cc2)cc1	65		256		
C[C@H]1CN(C(=O)[C@H](Cc2ccc(OS(=O)(=O)c3ccc(C#N)cc3)cc2)NC(=O)OCc2ccccc2)CCN1C(=O)c1ccc(N(C)C)cc1	59		539		
Cc1ccc(S(=O)(=O)Oc2ccc(C[C@H](NC(=O)OCc3ccccc3)C(=O)N3CCN(C(=O)c4ccc(N(C)C)cc4)CC3)cc2)cc1	65		2010		
CC(C)(C)OC(=O)N1CCN(C(=O)[C@H](Cc2ccc(OS(=O)(=O)c3ccc(OC(F)(F)F)cc3)cc2)NC(=O)OCc2ccccc2)CC1	46		725		
O=C(N[C@@H](Cc1ccc(OS(=O)(=O)c2ccc([N+](=O)[O-])cc2)cc1)C(=O)N1CCN(C(=O)c2ccccc2)CC1)OCc1ccccc1	48		117		
Cc1ccc(S(=O)(=O)Oc2ccc(C[C@@H](NC(=O)OCc3ccccc3)C(=O)N3CCN(C(=O)OC(C)(C)C)CC3)cc2)cc1	56		861		
CC(C)(C)OC(=O)N1CCN(C(=O)[C@H](Cc2ccc(OS(=O)(=O)c3cccc4cnccc34)cc2)NS(=O)(=O)c2cccc3cnccc23)CC1					40
Cc1ccc(S(=O)(=O)Oc2ccc(C[C@@H](C(=O)N3CCN(C(=O)c4ccccc4)CC3)N(C)C(=O)OCc3ccccc3)cc2)cc1	47		1360		
CC(C)(C)OC(=O)N1CCN(C(=O)[C@H](Cc2ccc(OS(=O)(=O)c3ccc(F)cc3)cc2)NC(=O)OCc2ccccc2)CC1	56		5880		
Cc1ccc(S(=O)(=O)Oc2ccc(C[C@H](NC(=O)OCc3ccccc3)C(=O)N3CCN(C(=O)c4ccccc4)C[C@@H]3C)cc2)cc1	45		504		
